Data: ChEMBL document CHEMBL1795259, “Thymol, benzofuranoid, and phenylpropanoid derivatives: anti-inflammatory constituents from Eupatorium cannabinum” (J Nat Prod, 2011)
pIC50: −log10 of the molar value.

What was measured:
Details in all cases: Neutrophil
[1] = Antiinflammatory activity in human neutrophils assessed as inhibition of fMLP/cytochalasin B-induced elastase release using MeO-Suc-Ala-Ala-Pro-Val-p-nitroanilide as elastase substrate after 5 mins; format: functional, cell-based
Outline: (§1)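 Neutrophils isolated from venous blood of healthy adult volunteers (20-28 y) by dextran sedimentation, Ficoll-Hypaque centrifugation and hypotonic erythrocyte lysis, >98% viable, kept in Ca2+-free HBSS pH 7.4 at 4 °C. Cells (6 × 10^5/mL) given 100 μM substrate, equilibrated 2 min at 37 °C, compound 5 min, then fMLP 100 nM/CB 0.5 μg/mL; A405 monitored continuously. Mean ± SEM, n = 3-4.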

[2] = Antiinflammatory activity in human neutrophils assessed as inhibition of fMLP/cytochalasin B-induced superoxide anion production after 5 mins by spectrophotometer analysis; format: functional, cell-based
Outline: (§2)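 Donor neutrophils (6 × 10^5/mL) prepared as for elastase, with 0.5 mg/mL ferricytochrome c and 1 mM Ca2+. Equilibrated 2 min at 37 °C, compound or DMSO 5 min, CB 1 μg/mL 3 min, then fMLP 100 nM 10 min. A550 monitored continuously with stirring. SOD (100 U/mL)-inhibitable reduction, ε = 21.1/mM/10 mm. Mean ± SEM, n = 3-4.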

[3] = Antiinflammatory activity in human neutrophils assessed as inhibition of fMLP/cytochalasin B-induced superoxide anion production at 10 ug/mL after 5 mins by spectrophotometer analysis; format: functional; outline: as §2
[4] = Antiinflammatory activity in human neutrophils assessed as inhibition of fMLP/cytochalasin B-induced elastase release using MeO-Suc-Ala-Ala-Pro-Val-p-nitroanilide as elastase substrate at 10 ug/mL after 5 mins; format: functional; outline: as §1

| Structure (SMILES) | pIC50 [1] | pIC50 [2] | inhibition at 10 µg/mL [3] | inhibition at 10 µg/mL [4] |
| --- | --- | --- | --- | --- |
| C/C=C(\C)C(=O)Oc1cc(C)ccc1C1(COC(C)=O)CO1 (stereo not drawn) | 4.59 | 5.08 | – | – |
| C/C=C(/C)C(=O)OCC(O)(COC(C)=O)c1ccc(C)cc1O (stereo not drawn) | 5.20 | 4.88 | – | – |
| CC(=O)c1ccc(CO)cc1O | 5.20 | 5.09 | – | – |
| C=C(COC(=O)CC(C)C)c1ccc(C)cc1O | 4.74 | – | 39.6% | – |
| O=c1ccc2ccccc2o1 [COUMARIN] | – | – | 8.5% | 23.8% |
| C=C(C)c1cc2cc(C(C)=O)c(O)cc2o1 [EUPARIN] | – | – | 13.7% | 12.6% |
| C=C(CO)c1ccc(C)cc1O | – | – | 2.67% | 1.86% |
| O=c1cc(N2CCOCC2)oc2c(-c3ccccc3)cccc12 [LY-294002] | 5.70 | 5.96 | – | – |
| C=C(COC(=O)/C(C)=C\C)c1ccc(C)cc1O | – | – | 20.3% | 23% |
| Cc1ccc2c(c1)OC(C)(O)C2=O (stereo not drawn) | – | – | 0.02% | 17.3% |
| C=C(COC(C)=O)c1ccc(C)cc1OC(=O)/C(C)=C/C | – | 5.07 | – | 36.6% |
| C=C1CC[C@]2(C)CC[C@]3(C)[C@H](CC[C@@H]4[C@@]5(C)CC[C@H](OC(C)=O)C(C)(C)[C@@H]5CC[C@]43C)[C@H]2[C@@H]1C [TARAXASTEROL ACETATE] | – | – | 0.68% | 4.73% |
| Cc1ccc2c(c1)OC1OC3(CCC21O)c1ccc(C)cc1OC3O (stereo not drawn) | – | – | 4.37% | 13% |
| C/C=C(\C)C(=O)Oc1cc(C)ccc1C(C)COC(C)=O (stereo not drawn) | – | 4.74 | – | 21.6% |
| C/C=C(/C)C(=O)OCC(C)(OC)c1ccc(C)cc1O (stereo not drawn) | – | – | 14.7% | 13.6% |
| CC(=O)C(=O)c1ccc(C)cc1O | – | – | 10.1% | 37.3% |
| C=C(COC(=O)C(C)C)c1ccc(C)cc1O | 4.79 | – | 32.7% | – |
| C/C=C(/C)C(=O)O[C@@H]1Oc2cc(C)ccc2[C@@]1(C)O (relative stereo) [EUPATOBENZOFURAN] | 4.95 | – | 37.1% | – |
| COC(C)(COC(=O)C(C)C)c1ccc(C)cc1O (stereo not drawn) | – | 5.09 | – | 30% |
